Compound activity: PubChem BioAssay, several laboratories
KLK7 zymogen act = proKLK7 zymogen activators, primary screen, biochemical, fluorescence intensity; Kallikrein-7 (Homo sapiens), P49862; activation, % at 7 µM; purified proKLK7, EDANS-DABCYL substrate fluorescence; 100% is mature enzyme control, 0% vehicle; 370,000 compounds, 0.9% hits;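 active = activation above the mean of all tested compounds plus 3 SD, computed per campaign excluding outliers beyond control limits, cut at about 13% in these data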
Runt-CBFb FRET = inhibitors of RUNX1 Runt–CBFb binding, primary screen, biochemical, FRET, Cerulean-Runt, Venus-CBFb, uHTS | Runt-related transcription factor 1 (Homo sapiens) + Core-binding factor subunit beta … | Cerulean-Runt/Venus-CBFb FRET ratio 530/480, 1 h | inhibition, % at 20 µM | 220,000 compounds, 0.46% hits;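 active = inhibition over about 50% at 20 µM in the single-dose screen, limit read from the data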;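 note: 0% = DMSO wells and 100% = excess unlabeled CBFb competitor control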
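test system = Cerulean-Runt domain fusion protein, energy donor | probe or stimulus = Venus-CBFb binding partner, 100 nM | incubation = two 1 h room-temperature incubations shielded from light | detection = fluorescence energy transfer, 422 nm excitation, 530/480 nm emission | measure = loss of energy transfer signal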
RanGTP-Imp inh = inhibitors of RanGTP-importin-beta interaction, primary screen, biochemical, FRET, CFP-Ran, YFP-importin-beta, homogeneous. cell-free CFP-Ran/YFP-importin-beta FRET ratio. 300,000 compounds, 1.1% hits. inhibition, % (no concentration beside the values);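 active = more than half of the replicate wells show a fall in the fluorescence ratio signal beyond about 16%, limit read from the data, passing the limit was not always enough; inconclusive = exactly half of the replicate wells pass the set limit; inactive = fewer than half of replicates pass the limit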;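 note: 0% = DMSO wells and 100% = Ran loaded with GDP instead of GTP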
AI-2 QS mod = Vibrio harveyi AI-2 quorum sensing modulators, primary screen, JMH597 strain, luminescence/OD600 ratio | Vibrio harveyi JMH597 AI-2 luminescence/OD600 ratio, 9 h; active compounds read low; strain lacks LuxN and CqsS sensors; 0 = neutral-control median | activity change, % at 7.5 µM | 300,000 compounds, 0.4% hits; in the data active = activity change below about -75%, passing the limit was not always enough; inconclusive = no clear call, values can overlap the other calls;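 note: luminescence divided by OD600 gain over 9 h not by final OD600 alone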
Runt-SMMHC FRET = inhibitors of RUNX1 Runt–CBFb-SMMHC binding, primary screen, biochemical, FRET, Cerulean-Runt, Venus-CBFb-SMMHC, uHTS; Runt-related transcription factor 1 (Homo sapiens) + Core-binding factor subunit beta …; Cerulean-Runt/Venus-CBFb-SMMHC FRET ratio 530/480, 1 h; inhibition, % at 20 µM; 220,000 compounds, 0.74% hits; AID 1434, 2008;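 active = mean inhibition across duplicate retests at 20 µM reaching about 50%, limit read from the data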;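 note: 0% = DMSO wells and 100% = wells with excess untagged CBFb-SMMHC; inhibitors lower the FRET ratio by blocking Runt binding to CBFb-SMMHC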
Wee1 degr inh = Wee1 degradation inhibitors, primary screen, cell-based, HeLa, Wee1K328M-luciferase, luminescence; AID 1321, 2008; reporter increase, % at 5 µM; 220,000 compounds, 1.2% hits; HeLa Luc-Wee1K328M stability; 100% = proteasome inhibitor MG132 effect; Wee1-like protein kinase (Homo sapiens), P30291;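 active = activation above the mean of all tested compounds plus 3 SD, set per screening run, cut at about 8.8% in these data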;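 note: cells exposed to compound for 20 h before luminescence read; 0% = DMSO alone and 100% = MG132 at 30 µM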
Target sequence (P30291 whole entry K328M): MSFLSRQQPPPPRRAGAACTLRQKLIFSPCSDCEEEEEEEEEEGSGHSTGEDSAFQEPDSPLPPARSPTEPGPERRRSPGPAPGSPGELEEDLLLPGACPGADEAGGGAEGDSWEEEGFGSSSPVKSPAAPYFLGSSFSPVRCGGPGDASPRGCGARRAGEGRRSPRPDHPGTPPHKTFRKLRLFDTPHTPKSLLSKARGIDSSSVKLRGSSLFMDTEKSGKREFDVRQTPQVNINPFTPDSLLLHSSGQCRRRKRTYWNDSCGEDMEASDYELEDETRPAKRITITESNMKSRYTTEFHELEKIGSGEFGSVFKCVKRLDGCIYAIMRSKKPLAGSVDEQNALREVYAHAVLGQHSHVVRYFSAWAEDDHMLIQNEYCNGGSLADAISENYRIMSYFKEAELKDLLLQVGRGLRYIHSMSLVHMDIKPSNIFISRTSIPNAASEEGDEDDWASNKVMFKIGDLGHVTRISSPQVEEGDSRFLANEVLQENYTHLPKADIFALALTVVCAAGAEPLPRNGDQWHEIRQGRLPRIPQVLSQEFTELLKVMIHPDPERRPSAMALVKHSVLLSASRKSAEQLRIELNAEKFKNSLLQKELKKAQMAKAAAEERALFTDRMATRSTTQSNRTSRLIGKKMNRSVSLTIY
JMH597 growth = Vibrio harveyi growth inhibition, confirmation, counter-screen for AI-2 quorum sensing project, JMH597 strain, OD600 absorbance; shares compounds with AI-2 QS mod; 9 h; lacks LuxN and CqsS sensors; growth inhibition, % at 7.5 µM; 750 compounds, 1% hits;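 active = every replicate shows growth inhibition above 50%; inconclusive = at least half, but not all, replicates pass that cutoff; inactive = fewer than half of replicates pass it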
BB721 const-QS lum = luminescence inhibition in constitutive-on V. harveyi, confirmation, counter-screen for LuxS inhibitor project, strain BB721, luminescence readout; shares compounds with AI-2 QS mod; Vibrio harveyi BB721 luminescence, 9 h; inhibition, % at 7.5 µM; 750 compounds, 95% hits; AID 2727, 2010;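 active = inhibition above about 80% in every replicate, not just on average, limit read from the data; inconclusive = at least half of replicates past the limit, but not all; inactive = fewer than half of replicates past the limit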
BB721 growth = growth inhibition of V. harveyi BB721, confirmation, cytotoxicity control for AI-2 quorum sensing inhibitors, strain BB721, absorbance OD600 | growth inhibition, % at 7.5 µM | shares compounds with AI-2 QS mod | Vibrio harveyi BB721 growth, 9 h | AID 2728, 2010 | 750 compounds, 3% hits;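 active = every replicate shows growth inhibition above 50%; inconclusive = at least half but not all replicates above 50% inhibition; inactive = under half of replicates above 50% inhibition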
AI-2 QS JMH597 = Vibrio harveyi AI-2 signaling luminescence modulation – JMH597 strain, confirmation. Vibrio harveyi JMH597 AI-2 quorum sensing luminescence, 9 h; luxN and CqsS knockout, AI-2 only. shares compounds with AI-2 QS mod. inhibition, % at 7.5 µM. 750 compounds, 97% hits;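 active = every replicate shows more than 75% inhibition of signal versus neutral control wells; inconclusive = half to three quarters of replicates exceed 75% inhibition; inactive = fewer than half of replicates exceed 75% inhibition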
* = called active by the depositor; ? = inconclusive; . = no result given. A selection: hits, their analogues and other compounds. The true share with any hit is near 2.9%.

SMILES	KLK7 zymogen act	Runt-CBFb FRET	RanGTP-Imp inh	AI-2 QS mod	Runt-SMMHC FRET	Wee1 degr inh	JMH597 growth	BB721 const-QS lum	BB721 growth	AI-2 QS JMH597
CCS(=O)(=O)c1ccc2oc(Nc3cccc(OC)c3)nc2c1	0	2	-7	?	1	-1	-11	82*	-31	88*
O=C(CN1C(=O)c2ccccc2C1=O)Nc1cccc(Cl)c1	1	.	0	-93*	.	.	11	99*	3	99*
CC(C)(C)c1ccc(/C=N/NC(=O)C2CCCC2)cc1	0	.	.	-83*	.	.	32	96*	?	97*
Cc1cccc(NC(=O)CCOc2ccccc2)c1	0	3	3	-84*	1	1	10	91*	-6	94*
CCOC(=O)c1c(NC(=O)CCl)sc(CN(C)C)c1-c1ccccc1	0	-2	1	28	-1	-5	.	.	.	.
CCc1ccc(CN(C)C(=O)c2cc(COc3cccc(C(F)(F)F)c3)on2)nc1	0	.	0	-83*	.	.	?	92*	?	95*
CCN1CCN(Cc2c(O)ccc3c(=O)c(-c4ccc(OC)c(OC)c4)c(C)oc23)CC1	11	-2	1	4	4	-3	.	.	.	.
CCNC(=O)N(C)C[C@H]1N[C@@](CC)(C(=O)OC)[C@H]2C(=O)N(C)C(=O)[C@@H]12	0	.	.	.	.	.	.	.	.	.
CCOC(=O)N1CCc2c(sc3c2C(=O)NC(c2ccccc2)N3)C1 (configuration not stated)	.	11	7	30	13	2	.	.	.	.
Cn1nc(C(F)(F)F)c2cc(NC(=O)OCc3ccc(F)cc3)sc21	0	0	7	-93*	-2	2	13	99*	40	98*
Cc1ccc(CCC(=O)Nc2ccc(C#N)cc2)o1	-1	.	-1	-80*	.	.	26	90*	23	93*
Cc1cccc(OCC(=O)O/N=C(\N)c2ccccn2)c1	0	.	5	-91*	-2	0	-1	93*	0	96*
O=C(O)c1ccc(N/N=C/C=C/c2ccccc2)cc1	1	20	85*	-84*	21	3	16	98*	63*	98*
Cc1cc(C(=O)NNC(=O)c2ccc(Cl)cc2)c2ccccc2n1	0	.	.	.	.	.	.	.	.	.
Cc1cc(N2CCN(CC(C)(C)O)C[C@H]2C)ccc1N1CCN(Cc2ccccc2)[C@@H](C)C1	1	.	.	.	.	.	.	.	.	.
O=C(CCc1ccccc1)Nc1cc(Cl)ccc1O	1	2	-2	-97*	-1	2	47	100*	46	100*
C(=C\c1nc(-c2cccnc2)no1)/c1ccccc1	0	.	1	-95*	.	4	29	98*	21	99*
COc1ccc2c(c1)c(C(=O)CN1CCN(Cc3ccccc3)CC1)c(C)n2C	0	0	-2	12	-2	-1	.	.	.	.
Cc1ccc(C2C(C#N)=C(N)SC(N)=C2C#N)o1	.	29	?	19	35	1	.	.	.	.
COCc1[nH]nc2c1C(c1ccc3c(c1)OCO3)N(c1ccc(OC)cc1)C2=O (configuration not stated)	0	.	.	.	.	.	.	.	.	.
COc1ccc2nc(Cl)cc(Cl)c2c1	-1	0	0	-12	-3	-2	.	.	.	.
COCCN1Cc2cc(C(=O)OC)c3c(c2C1=O)c1cc(F)ccc1n3C(=O)c1ccccc1	1	.	.	.	.	.	.	.	.	.
CCc1nnc(NC(=O)CSc2nc3ccccc3s2)s1	0	-1	-1	8	-52	0	.	.	.	.
Cc1ccc(-c2noc(CCC(=O)NC3CC3)n2)cc1	0	.	0	7	.	.	.	.	.	.
CCc1ccc2c(CN3CCc4ccccc43)cc(=O)oc2c1	0	0	0	20	3	1	.	.	.	.
SMILES	KLK7 zymogen act	Runt-CBFb FRET	RanGTP-Imp inh	AI-2 QS mod	Runt-SMMHC FRET	Wee1 degr inh	JMH597 growth	BB721 const-QS lum	BB721 growth	AI-2 QS JMH597
Cc1ccc(NC(=O)C(=O)c2ccc(C)cc2)cc1	0	.	1	-93*	.	.	3	97*	19	97*
O=C(COc1cccc(C(F)(F)F)c1)Nc1ccc(S(=O)(=O)N2CCCC2)cc1	1	-2	.	-93*	-2	4	35	98*	21	?
O=C(CC1C(=O)NCCN1Cc1ccc(-c2ccccc2)cc1)NCC1CC1 (configuration not stated)	0	-4	2	3	-5	2	.	.	.	.
CCc1ccc(OCC(=O)Nc2ccc(S(=O)(=O)Nc3ccccn3)cc2)cc1	0	.	-4	-85*	.	.	-2	89*	-29	96*
CCCCC(Br)C(=O)Nc1ccc(S(=O)(=O)Nc2cc(C)nc(C)n2)cc1 (configuration not stated)	0	.	0	-86*	.	.	-12	88*	3	90*
COc1cc(/C=C(\CC(=O)O)c2nc3ccccc3s2)cc(OC)c1O	1	11	-1	17	-40	-3	.	.	.	.
O=S(=O)(c1ccc2ccccc2c1)N1CCN(C(=S)Nc2ccccc2F)CC1	1	1	-1	-97*	0	1	25	100*	-25	100*
Cc1cc(C)c2c(c1)OC(O)(C(F)F)CC2=O (configuration not stated)	1	-2	4	5	1	-2	.	.	.	.
COc1cccc(OCc2nc(-c3ccc(Br)o3)no2)c1	0	-2	24	-83*	-3	-1	39	96*	-1	97*
CC12CCC(=O)N1C(C(=O)Nc1ccc(SC(F)F)cc1)CS2 (configuration not stated)	0	.	4	-94*	.	.	24	95*	17	96*
